Results as given in ChEMBL document CHEMBL1129731, “The chemistry of pseudomonic acid. 17. Dual-action C-1 oxazole derivatives of pseudomonic acid having an extended spectrum of antibacterial activity” (J Med Chem, 1996).
Converted amounts (≈) assume the structure as drawn.

What was measured:
[1] = system: Bacteroides fragilis; assay: compound was tested for antibacterial activity Bacteroides fragilis NCTC 10581.; type: functional
[2] = system: Enterobacter cloacae; assay: compound was tested for antibacterial activity against Ent. cloacae N1.; type: functional
[3] = system: Escherichia coli; assay: compound was tested for antibacterial activity against Escherichia coli DC0.; type: functional
[4] = system: Escherichia coli; assay: compound was tested for antibacterial activity against Escherichia coli DC2.; type: functional
Procedure, shortened: (§1)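 Broth microdilution in Mueller–Hinton broth; overnight broth cultures added to final 5 × 10^5 cfu/mL; incubated 37 °C, 18 h. MIC (µg/mL) taken as lowest concentration inhibiting growth.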

[5] = system: Enterococcus faecalis; assay: compound was tested for antibacterial activity against Ent. faecalis I; type: functional; procedure, shortened: as §1
[6] = system: Haemophilus influenzae; assay: compound was tested for antibacterial activity against Haemophilus influenzae Q1.; type: functional
Procedure, shortened: (§2)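 Broth microdilution in Mueller–Hinton broth supplemented (final) with 5% heat-inactivated horse serum, 0.02 mg/mL hematin and 0.08 mg/mL NAD; inoculum 5 × 10^5 cfu/mL from overnight broth cultures; 37 °C for 18 h; MIC (µg/mL) read as lowest concentration inhibiting growth.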

[7] = molecular target: T1, Isoleucine--tRNA ligase (Staphylococcus aureus, UniProt P41972); assay: Inhibitory activity against isoleucyl-tRNA synthetase (IRS) of Staphylococcus aureus; type: functional
T1 sequence (P41972 whole entry): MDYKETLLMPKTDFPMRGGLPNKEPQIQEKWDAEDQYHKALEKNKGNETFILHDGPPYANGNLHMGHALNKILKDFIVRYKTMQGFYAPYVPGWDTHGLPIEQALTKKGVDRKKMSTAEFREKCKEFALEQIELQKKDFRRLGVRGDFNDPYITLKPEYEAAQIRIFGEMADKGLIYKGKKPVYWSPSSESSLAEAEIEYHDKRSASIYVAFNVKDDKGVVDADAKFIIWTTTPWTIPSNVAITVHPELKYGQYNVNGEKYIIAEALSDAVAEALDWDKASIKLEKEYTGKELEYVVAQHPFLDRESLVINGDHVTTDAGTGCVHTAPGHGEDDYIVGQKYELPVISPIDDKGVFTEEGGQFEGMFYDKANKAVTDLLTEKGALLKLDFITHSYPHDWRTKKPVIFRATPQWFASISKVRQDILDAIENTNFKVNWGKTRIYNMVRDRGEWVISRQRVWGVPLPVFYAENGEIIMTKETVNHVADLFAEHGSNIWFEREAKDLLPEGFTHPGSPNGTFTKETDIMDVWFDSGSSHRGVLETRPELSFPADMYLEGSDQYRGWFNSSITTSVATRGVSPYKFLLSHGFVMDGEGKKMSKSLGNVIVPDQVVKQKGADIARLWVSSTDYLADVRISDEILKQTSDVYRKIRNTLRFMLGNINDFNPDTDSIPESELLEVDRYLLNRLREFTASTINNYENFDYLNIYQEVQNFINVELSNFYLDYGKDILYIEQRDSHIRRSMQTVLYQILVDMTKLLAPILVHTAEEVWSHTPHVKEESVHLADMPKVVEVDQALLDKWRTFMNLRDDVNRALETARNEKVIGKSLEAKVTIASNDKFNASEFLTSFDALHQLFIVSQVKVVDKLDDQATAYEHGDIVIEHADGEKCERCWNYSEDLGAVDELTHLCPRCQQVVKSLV

[8] = system: Klebsiella pneumoniae; assay: compound was tested for antibacterial activity against Klebsiella pneumoniae E70.; type: functional; procedure, shortened: as §1
[9] = system: Moraxella catarrhalis; assay: compound was tested for antibacterial activity against Moraxella catarrhalis 1502.; type: functional; procedure, shortened: as §2
[10] = system: Proteus mirabilis; assay: compound was tested for antibacterial activity against Pr. mirabilis C889.; type: functional; procedure, shortened: as §1
[11] = system: Pseudomonas aeruginosa; assay: compound was tested for antibacterial activity against Pseudomonas aeruginosa K799 wt.; type: functional; procedure, shortened: as §1
[12] = system: Staphylococcus epidermidis; assay: compound was tested for antibacterial activity aagainst Staphylococcus epidermidis PHLN 20.; type: functional; procedure, shortened: as §1
[13] = system: Streptococcus pneumoniae; assay: compound was tested for antibacterial activity against Strep. pneumoniae 1761.; type: functional; procedure, shortened: as §2
[14] = system: Staphylococcus aureus; assay: compound was tested for antibacterial activity against Staphylococcus aureus F 89.; type: functional; procedure, shortened: as §1
[15] = system: Staphylococcus aureus; assay: compound was tested for antibacterial activity against Staphylococcus aureus NCTC 6571.; type: functional; procedure, shortened: as §1
[16] = system: Streptococcus pyogenes; assay: compound was tested for antibacterial activity against Streptococcus pyogenes CN10.; type: functional; procedure, shortened: as §2
[17] = system: Staphylococcus aureus; assay: compound was tested for antibacterial activity against Staphylococcus aureus C 37.; type: functional
[18] = molecular target: T1, Isoleucine--tRNA ligase; assay: (§3) Inhibitory activity against isoleucyl-tRNA synthetase (IRS) of Staphylococcus aureus 11481; type: functional
[19] = system: Staphylococcus aureus; assay: Minimum inhibitory activity against Staphylococcus aureus 11481; type: functional; procedure, shortened: as §1
[20] = system: Staphylococcus aureus; assay: Minimum inhibitory activity against Staphylococcus aureus C 7; type: functional; procedure, shortened: as §1
[21] = system: Staphylococcus aureus; assay: Minimum inhibitory activity against Staphylococcus aureus NCTC 6571; type: functional; procedure, shortened: as §1
[22] = molecular target: T1, Isoleucine--tRNA ligase; assay: Inhibitory activity against isoleucyl-tRNA synthetase (IRS) of Staphylococcus aureus NCTC 6571
[23] = system: Bacteroides fragilis; assay: compound was tested for antibacterial activity against Bacteroides fragilis NCTC 10581.; type: functional
[24] = molecular target: T1, Isoleucine--tRNA ligase; assay: as §3
[25] = molecular target: T1, Isoleucine--tRNA ligase; assay: Inhibitory activity against isoleucyl-tRNA synthetase (IRS) of Staphylococcus aureus C 7
[26] = system: Staphylococcus aureus; assay: Minimum inhibitory concentration against Staphylococcus aureus C 7; type: functional; procedure, shortened: as §1
[27] = system: Isoleucine--tRNA ligase (Staphylococcus aureus); assay: Inhibitory activity against isoleucyl-tRNA synthetase (IRS) of Staphylococcus aureus NCTC 6571
[28] = molecular target: T1, Isoleucine--tRNA ligase; assay: compound was tested for inhibitory activity of isoleucyl-tRNA synthetase (IRS).; type: functional
[29] = Pharmacokinetic parameter Cmax was determined in blood level in mouse after oral administration.; type: ADME, organism-based; design: route oral
Procedure, shortened: (§4)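 CD1 male mice (18–22 g), nonfasted, groups of five; 50 mg/kg in 0.2 mL, dissolved in 10% ethanol then diluted 1:9 with 1% HPMC in water (po) or PBS pH 7.3 (sc). Blood sampled 5–240 min; levels by Bacillus subtilis agar bioassay (pH 7.0, 30 °C overnight) against standards in heparinized mouse blood.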

[30] = system: Mus musculus; assay: Pharmacokinetic parameter Cmax was determined in blood level in mouse after subcutaneous administration.; type: ADME, organism-based; design: route subcutaneous; conditions: in vivo, sc; procedure, shortened: as §4
[31] = system: Mus musculus; assay: Pharmacokinetic parameter AUC was determined in blood level in mouse after oral administration.; type: ADME, organism-based; conditions: in vivo; procedure, shortened: as §4
[32] = system: Mus musculus; assay: Pharmacokinetic parameter AUC was determined in blood level in mouse after subcutaneous administration.; type: ADME, organism-based; conditions: in vivo, sc; procedure, shortened: as §4
[33] = system: Mus musculus; assay: Total […] dose against Staphylococcus aureus after […] administration (1+5 hr post infection) to mouse; type: organism-based; conditions: in vivo, po
Procedure, shortened: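 CD1 male mice, groups of five, infected ip with S. aureus Smith, 1.3 × 10^10 cfu (po groups) or 5 × 10^9 cfu (sc groups); dosed po or sc at 1 + 5 h postinfection, 0.2 mL/mouse. CD50 = total dose protecting 50% of mice from death, scored day 2 postinfection.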

[34] = Pharmacokinetic parameter Tmax was determined in blood level in mouse after oral administration.; type: ADME, organism-based; procedure, shortened: as §4
[35] = Pharmacokinetic parameter Tmax was determined in blood level in mouse after subcutaneous administration.; type: ADME, organism-based; conditions: sc; procedure, shortened: as §4
[36] = system: Mus musculus; assay: Total […] dose against Staphylococcus aureus after sc administration (1+5 hr post infection) to mouse; conditions: in vivo

SMILES	MIC [1]	MIC [2]	MIC [3]	MIC [4]	MIC [5]	MIC [6]	IC50 [7]	MIC [8]	MIC [9]	MIC [10]	MIC [11]	MIC [12]	MIC [13]	MIC [14]	MIC [15]	MIC [16]	MIC [17]	also measured
C/C(=C\c1ncc(-c2csc([N+](=O)[O-])c2)o1)C[C@@H]1OC[C@H](C[C@@H]2O[C@H]2[C@@H](C)[C@H](C)O)[C@@H](O)[C@H]1O	16 µg/mL (≈ 32.4 µM)	16 µg/mL (≈ 32.4 µM)	32 µg/mL (≈ 64.7 µM)	< 0.06 µg/mL	32 µg/mL (≈ 64.7 µM)	< 0.06 µg/mL	0.00445 µM	64 µg/mL (≈ 129 µM)	0.125 µg/mL (≈ 0.253 µM)	64 µg/mL (≈ 129 µM)	> 64 µg/mL	0.125 µg/mL (≈ 0.253 µM)	< 0.06 µg/mL	64 µg/mL (≈ 129 µM)	0.125 µg/mL (≈ 0.253 µM)	< 0.06 µg/mL	32 µg/mL (≈ 64.7 µM)	–
C/C(=C\c1ncc(-c2ccc([N+](=O)[O-])s2)o1)C[C@@H]1OC[C@H](C[C@@H]2O[C@H]2[C@@H](C)[C@H](C)O)[C@@H](O)[C@H]1O	2 µg/mL (≈ 4.04 µM)	> 64 µg/mL	> 64 µg/mL	< 0.06 µg/mL	> 64 µg/mL	< 0.06 µg/mL	–	> 64 µg/mL	< 0.06 µg/mL	> 64 µg/mL	> 64 µg/mL	< 0.06 µg/mL	< 0.06 µg/mL	8 µg/mL (≈ 16.2 µM)	0.125 µg/mL (≈ 0.253 µM)	< 0.06 µg/mL	8 µg/mL (≈ 16.2 µM)	IC50 [18]: 0.243 µM; MIC [19]: 8 µg/mL (≈ 16.2 µM); MIC [20]: 32 µg/mL (≈ 64.7 µM); MIC [21]: 0.13 µg/mL (≈ 0.263 µM); IC50 [22]: 0.00667 µM
C/C(=C\C(=O)OCCCCCCCCC(=O)O)C[C@@H]1OC[C@H](C[C@@H]2O[C@H]2[C@@H](C)[C@H](C)O)[C@@H](O)[C@H]1O [MUPIROCIN]	–	–	–	0.13 µg/mL (≈ 0.26 µM)	32 µg/mL (≈ 63.9 µM)	< 0.06 µg/mL	–	> 64 µg/mL	0.5 µg/mL (≈ 0.999 µM)	> 64 µg/mL	> 64 µg/mL	0.125 µg/mL (≈ 0.25 µM)	< 0.06 µg/mL	> 64 µg/mL	< 0.06 µg/mL	< 0.06 µg/mL	–	MIC [23]: > 64 µg/mL; IC50 [24]: 0.28 µM; IC50 [25]: 39.9 µM; MIC [26]: > 2050 µg/mL; IC50 [27]: 0.0008 µg/mL (≈ 0.0016 µM)
C/C(=C\c1ncc(-c2cc([N+](=O)[O-])cs2)o1)C[C@@H]1OC[C@H](C[C@@H]2O[C@H]2[C@@H](C)[C@H](C)O)[C@@H](O)[C@H]1O	> 64 µg/mL	16 µg/mL (≈ 32.4 µM)	32 µg/mL (≈ 64.7 µM)	< 0.06 µg/mL	32 µg/mL (≈ 64.7 µM)	< 0.06 µg/mL	0.00687 µM	32 µg/mL (≈ 64.7 µM)	< 0.06 µg/mL	64 µg/mL (≈ 129 µM)	> 64 µg/mL	< 0.06 µg/mL	< 0.06 µg/mL	> 64 µg/mL	< 0.06 µg/mL	< 0.06 µg/mL	32 µg/mL (≈ 64.7 µM)	–
C/C(=C\c1ncc(-c2ccc([N+](=O)[O-])o2)o1)C[C@@H]1OC[C@H](C[C@@H]2O[C@H]2[C@@H](C)[C@H](C)O)[C@@H](O)[C@H]1O	2 µg/mL (≈ 4.18 µM)	4 µg/mL (≈ 8.36 µM)	16 µg/mL (≈ 33.4 µM)	< 0.06 µg/mL	16 µg/mL (≈ 33.4 µM)	< 0.06 µg/mL	–	> 64 µg/mL	< 0.06 µg/mL	> 64 µg/mL	> 64 µg/mL	< 0.06 µg/mL	< 0.06 µg/mL	4 µg/mL (≈ 8.36 µM)	< 0.06 µg/mL	< 0.06 µg/mL	4 µg/mL (≈ 8.36 µM)	IC50 [28]: 400 µg/mL (≈ 836 µM); Cmax [29]: 28700 ng/mL; Cmax [30]: 30500 ng/mL; AUC [31]: 1734 ug m-1 min-1; AUC [32]: 2407 ug m-1 min-1; CD50 [33]: 3.2 mg/kg; Tmax [34]: 15 min; Tmax [35]: 5 min; CD50 [36]: 1.2 mg/kg
